Each structure is given as a SMILES string. Active and inactive are the calls of the source. The calls are words filed in the database; no cut-off is given here.

For test [1], the target named is T1, Rap guanine nucleotide exchange factor 4 (Homo sapiens, UniProt Q8WZA2). The test can be described thus: Antagonist activity at recombinant EPAC2 (unknown origin) assessed 8-NBD-cAMP substrate fluorescence intensity by substrate competing assay.
Target sequence in this assay (Q8WZA2 whole entry): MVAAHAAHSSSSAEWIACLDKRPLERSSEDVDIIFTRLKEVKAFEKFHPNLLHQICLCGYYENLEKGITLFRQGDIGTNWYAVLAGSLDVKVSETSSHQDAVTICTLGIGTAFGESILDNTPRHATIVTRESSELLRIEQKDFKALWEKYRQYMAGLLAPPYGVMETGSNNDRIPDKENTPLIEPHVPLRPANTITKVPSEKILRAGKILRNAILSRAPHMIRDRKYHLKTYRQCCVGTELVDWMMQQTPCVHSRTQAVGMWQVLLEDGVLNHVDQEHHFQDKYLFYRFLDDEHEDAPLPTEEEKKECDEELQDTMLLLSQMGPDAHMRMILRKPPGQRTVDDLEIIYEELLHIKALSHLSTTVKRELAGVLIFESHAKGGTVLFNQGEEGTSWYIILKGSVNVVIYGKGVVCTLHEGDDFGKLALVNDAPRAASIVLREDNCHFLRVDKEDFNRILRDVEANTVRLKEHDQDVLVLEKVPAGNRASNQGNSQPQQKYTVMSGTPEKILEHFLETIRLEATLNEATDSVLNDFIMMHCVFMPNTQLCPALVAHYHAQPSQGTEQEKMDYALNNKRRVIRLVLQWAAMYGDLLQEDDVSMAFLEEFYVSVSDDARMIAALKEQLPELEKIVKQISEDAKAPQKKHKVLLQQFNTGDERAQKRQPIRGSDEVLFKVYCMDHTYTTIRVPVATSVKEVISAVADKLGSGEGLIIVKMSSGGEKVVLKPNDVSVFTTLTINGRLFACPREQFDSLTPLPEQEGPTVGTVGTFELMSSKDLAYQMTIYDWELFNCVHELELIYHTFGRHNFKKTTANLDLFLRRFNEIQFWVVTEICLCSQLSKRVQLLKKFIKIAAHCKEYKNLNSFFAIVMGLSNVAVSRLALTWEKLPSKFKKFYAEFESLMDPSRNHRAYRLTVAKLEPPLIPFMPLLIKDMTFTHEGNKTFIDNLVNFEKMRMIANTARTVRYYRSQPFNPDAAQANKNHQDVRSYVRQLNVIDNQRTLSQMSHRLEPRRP
The species named for test [2] is Homo sapiens. Kind of test: Inhibition of PKA2 (unknown origin) assessed as inhibition of cAMP-induced activation at 25 uM by spectrophotometric analysis. Put shortly: (§1)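 Coupled pyruvate kinase/lactate dehydrogenase assay following NADH oxidation at 340 nm, at room temperature. The reaction was started with Kemptide (0.26 mM final). H89 (25 µM) served as the inhibition control.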

For test [3], the species on record is Homo sapiens. Kind of test: Inhibition of PKA1 (unknown origin) assessed as inhibition of cAMP-induced activation at 25 uM by spectrophotometric analysis. An outline of the steps:
as §1

Test [4] addresses T2, Rap guanine nucleotide exchange factor 3 (Homo sapiens) (UniProt O95398).
T2 sequence (whole entry): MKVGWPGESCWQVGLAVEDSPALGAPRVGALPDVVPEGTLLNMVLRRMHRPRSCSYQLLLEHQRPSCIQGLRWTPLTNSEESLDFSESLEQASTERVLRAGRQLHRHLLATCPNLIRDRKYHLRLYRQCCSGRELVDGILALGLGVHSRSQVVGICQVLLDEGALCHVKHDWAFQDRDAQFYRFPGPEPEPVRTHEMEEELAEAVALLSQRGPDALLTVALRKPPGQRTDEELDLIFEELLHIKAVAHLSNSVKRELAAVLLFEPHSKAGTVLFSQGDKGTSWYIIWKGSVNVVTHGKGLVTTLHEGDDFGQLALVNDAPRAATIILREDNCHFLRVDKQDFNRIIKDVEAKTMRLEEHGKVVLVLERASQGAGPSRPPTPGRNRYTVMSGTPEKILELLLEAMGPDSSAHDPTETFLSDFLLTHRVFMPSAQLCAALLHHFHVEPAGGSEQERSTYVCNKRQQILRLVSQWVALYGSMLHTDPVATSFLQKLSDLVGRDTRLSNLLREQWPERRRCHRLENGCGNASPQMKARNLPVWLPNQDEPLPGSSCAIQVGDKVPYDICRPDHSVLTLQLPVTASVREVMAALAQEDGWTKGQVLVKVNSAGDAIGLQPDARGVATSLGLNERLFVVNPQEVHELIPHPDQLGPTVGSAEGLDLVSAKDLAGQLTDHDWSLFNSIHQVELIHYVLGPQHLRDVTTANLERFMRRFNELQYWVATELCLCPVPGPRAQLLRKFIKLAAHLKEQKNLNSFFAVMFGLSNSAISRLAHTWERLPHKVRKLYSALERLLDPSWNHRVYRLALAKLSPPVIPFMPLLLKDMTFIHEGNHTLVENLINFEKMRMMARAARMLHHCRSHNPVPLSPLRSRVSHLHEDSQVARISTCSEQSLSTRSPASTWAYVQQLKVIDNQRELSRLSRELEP
Kind of test: Inhibition of recombinant EPAC1 (unknown origin) assessed as inhibition of cAMP-mediated RAP1-GDP exchange activity at 25 uM by spectrofluorometric analysis. An outline of the steps: (§2)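 Purified recombinant full-length EPAC1 or EPAC2 with 0.2 µM Mant-GDP-loaded Rap1B(1-167) in 50 mM Tris pH 7.5, 50 mM NaCl, 5 mM MgCl2, 1 mM DTT and 20 µM unlabeled GDP. […] Fluorescence decay (ex 366/em 450 nm) was recorded every 60 s over 6000 s.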

For test [5], the target named is T1, Rap guanine nucleotide exchange factor 4. The test can be described thus: Inhibition of recombinant EPAC2 (unknown origin) assessed as inhibition of cAMP-mediated guanine nucleotide exchange factor activity at 25 uM by spectrofluorometric analysis. An outline of the steps: as §2
Target sequence in this assay (Q8WZA2 whole entry, looked up): as the sequence (Q8WZA2 whole entry) above
Test [6] addresses T2, Rap guanine nucleotide exchange factor 3 (Homo sapiens). Kind of test: Inhibition FL-tagged full length human EPAC1 expressed in HEK293 cells assessed as inhibition of 007-AM-induced activation at 10 uM by FRET assay. The format is cell-based.
The subject of the next test is HEK293. The test can be described thus: Inhibition of N-terminal CFP/C-terminal YFP tagged PKA (unknown origin) expressed in HEK293 cells assessed as inhibition of 8-Br-cAMP-AM-induced activation at 10 uM by FRET assay. The format is cell-based. The conditions noted are these: Homo sapiens.
The target in test [7] is T1, Rap guanine nucleotide exchange factor 4. The conditions noted are these: HEK293, 10 uM.
Target sequence in this assay (Q8WZA2 whole entry, looked up): as the sequence (Q8WZA2 whole entry) above

With `Cc1cc(C)c(S(=O)(=O)c2cc(C)c(C)cc2C)c(C)c1`, the concentration for half-maximal inhibition (IC50) in test [1] was found to be 0.7 µM.

With `Cc1ccc(S(=O)(=O)c2c(C)cc(C)cc2C)cc1`, the inhibition result (in the test filed under Homo sapiens [2]; in the test listed under Homo sapiens [3]; in test [4]) was “inactive” in each case. The inhibition result in test [5] was “Active”.

As for `CCc1cccn1S(=O)(=O)c1ccc(C)cc1`, the IC50 in test [1] was 4 µM.

On to `Cc1cc(C)c(S(=O)(=O)c2ccc(O)cc2)c(C)c1`, for which the IC50 in test [1] was 13.5 µM.

Turning to `Cc1cc(C)c(S(=O)(=O)c2ccc(OC3CCCCC3)cc2)c(C)c1`, the concentration for half-maximal inhibition (IC50) in test [1] is greater than 300 µM.

Take `COc1ccc(S(=O)(=O)c2c(C)cc(C)cc2C)cc1`: in test [1], the IC50 turned out to be 1.9 µM.

For the compound `Cc1cc(C)c(Nc2cc(Cl)cc(Cl)c2)c(C)c1`, the IC50 in test [1] was determined as 0.9 µM.

`Cc1cc(C)c(S(=O)(=O)n2cc(C)cc2C)c(C)c1`: the inhibition result (in test [6]; in the test with HEK293; in the test listed under Homo sapiens [2]; in the test listed under Homo sapiens [3]; in test [4]) was “inactive” throughout. Moreover, the inhibition result in test [5] and in test [7] was “Active” throughout.

Turning to `Cc1cc(C)c(S(=O)(=O)c2ccc(OC3CCN(C(=O)OC(C)(C)C)CC3)cc2)c(C)c1`, in test [1], the IC50 is greater than 300 µM.

Consider `Cc1cc(C)c(S(=O)(=O)n2ccc3cccnc32)c(C)c1`, for which, in test [1], the half-maximal inhibitory concentration (IC50) came to 2.4 µM.

With `Cc1cc(C)c(S(=O)(=O)c2ccc(OC3CCNCC3)cc2)c(C)c1`, the IC50 in test [1] is greater than 300 µM.

`Cc1cc(C)c(S(=O)(=O)c2ccc(OCCN)cc2)c(C)c1`: the IC50 in test [1] was greater than 300 µM.

In the case of `Cc1ccc(Nc2c(C)cc(C)cc2C)cc1`, the IC50 in test [1] is 3.8 µM.

For `Cc1cc(C)c(S(=O)(=O)c2ccc(I)cc2)c(C)c1`, the IC50 in test [1] stood at 4 µM.

Turning to `CCc1cccn1S(=O)(=O)c1ccc(C(F)(F)F)cc1`, in test [1], the concentration for half-maximal inhibition (IC50) was greater than 300 µM.

As to `CCCCCc1ccc(S(=O)(=O)c2c(C)cc(C)cc2C)cc1`, in test [1], the IC50 is greater than 300 µM.

`Cc1cc(C)c(Nc2cc(Cl)ccc2Cl)c(C)c1`: the inhibition entry (in the test listed under Homo sapiens [2]; in the test listed under Homo sapiens [3]; in test [4]) was “inactive” throughout. Further, the inhibition entry in test [5] was “Active”. The IC50 in test [1] was found to be 0.4 µM.

On to `CCc1cccn1S(=O)(=O)c1ccc(OC)cc1`, for which, in test [1], the IC50 was 8 µM.

`Cc1cc(C)c(S(=O)(=O)c2ccc(-c3ccc(F)nc3)cc2)c(C)c1`: the IC50 in test [1] was greater than 300 µM.

On to `CCc1cccn1S(=O)(=O)c1ccccc1C`, for which, in test [1], the IC50 came to 5.3 µM.

Consider `Cc1cc(C)c(Nc2nc(C)c(C)s2)c(C)c1`, for which, in test [1], the IC50 was greater than 300 µM.

For the compound `COC(=O)c1ccc2c(ccn2S(=O)(=O)c2c(C)cc(C)cc2C)c1`, in test [1], the concentration for half-maximal inhibition (IC50) was greater than 300 µM.

As for `O=S(=O)(NCCNC/C=C/c1ccc(Br)cc1)c1cccc2cnccc12`, the inhibition entry in the test listed under Homo sapiens [2] and in the test filed under Homo sapiens [3] was “Active” in each case.

Regarding `Cc1cc(C)c(S(=O)(=O)n2ccc3ncccc32)c(C)c1`, the IC50 in test [1] came to 3.8 µM.

In the case of `Cc1cc(C)c(S(=O)(=O)c2ccc(C3CCCCC3)cc2)c(C)c1`, the IC50 in test [1] is greater than 300 µM.

As for `Nc1ccc(Nc2ccc(N)cc2S(=O)(=O)O)cc1`, in test [1], the IC50 is 18 µM.

Take `CCc1cccn1S(=O)(=O)c1cc(C)cc(C)c1`: in test [1], the IC50 came out at 4.7 µM.

Regarding `Cc1cc(C)c(S(=O)(=O)n2ccc3ccccc32)c(C)c1`, the concentration for half-maximal inhibition (IC50) in test [1] came out at 1.2 µM.

For `Cc1cc(C)c(S(=O)(=O)n2ccc3cnccc32)c(C)c1`, the IC50 in test [1] stood at 8.9 µM.

In the case of `Cc1cc(C)c(S(=O)(=O)n2ccc3cc(C(=O)O)ccc32)c(C)c1`, in test [1], the IC50 was determined as 10.8 µM.

For the compound `Cc1cc(C)c(S(=O)(=O)n2ccc3ccncc32)c(C)c1`, in test [1], the IC50 amounted to 12.6 µM.

For the compound `CCc1cccn1S(=O)(=O)c1ccc(C)cc1C`, the IC50 in test [1] turned out to be 1.3 µM.
